Reference: ChEMBL document CHEMBL1145502, “Roxithromycin favorably modifies the initial phase of resistance against infection with macrolide-resistant Streptococcus pneumoniae in a murine pneumonia model” (Antimicrob Agents Chemother, 2007)
Converted amounts (≈) assume the structure as drawn. The source made the active and inactive calls. No cut-off for these calls is given here.

What was measured:
Streptococcus pneumoniae [1] = test: Antimicrobial activity against drug-resistant Streptococcus pneumoniae NMU112 infected CBA/J mouse assessed as median survival time at 10 mg/kg, po relative to control; format: functional
Method in brief: (§1)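 Male CBA/J mice, 3-4 weeks old, 28-30 g. Macrolide given by oral gavage in saline for 3 days; RXM, ERY and CLR twice daily at 12-h intervals, AZM once daily. Saline controls. 24 h after the last dose, mice were infected intratracheally with 5 × 10⁴ CFU NMU112 (erm(B)/mef(A)). Kaplan-Meier survival and median survival time, log rank test; 10 mice per group per experiment.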

Streptococcus pneumoniae [2] = test: Antimicrobial activity against drug-resistant Streptococcus pneumoniae NMU112 infected CBA/J mouse assessed as median survival time at 5 mg/kg, po relative to control; format: functional; method in brief: as §1
Streptococcus pneumoniae [3] = test: Antimicrobial activity against Streptococcus pneumoniae NMU112 infected in po dosed CBA/J mouse assessed as delaying in development of bacteremia […]; format: functional, organism-based
Streptococcus pneumoniae [4] = test: Antimicrobial activity against Streptococcus pneumoniae NMU112; format: functional
Method in brief: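 Broth microdilution MIC per NCCLS in Mueller-Hinton broth with 3% lysed horse blood.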

Streptococcus pneumoniae [5] = test: Antimicrobial activity against Streptococcus pneumoniae NMU605; format: functional
Method in brief: (§2)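 Broth microdilution MIC (NCCLS method) in Mueller-Hinton broth with 3% lysed horse blood; clinical isolates NMU605 (serotype 3) and NMUP45 (serotype 4).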

Streptococcus pneumoniae [6] = test: Reduction of pneumolysin production in Streptococcus pneumoniae NMU112 lysates at 5 ug/mL after 12 hrs by Western blot relative to control; format: functional, organism-based
Method in brief: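 NMU112 at 5 × 10⁷ CFU/ml in THY cultured with macrolide at 37°C for 12 h, then whole-cell sonicated lysates run on SDS-PAGE and immunoblotted for pneumolysin. Band densitometry as mean % of drug-free culture; two cultures per dose per experiment, three experiments.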

Streptococcus pneumoniae [7] = test: Inhibition of pneumococcal surface protein A production in Streptococcus pneumoniae NMU112 lysates at 5 ug/mL after 12 hrs by Western blot relative to control; format: functional, organism-based
Method in brief: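 Strain NMU112 (5 × 10⁷ CFU/ml in THY) cultured 12 h at 37°C with drug. Sonicated whole-cell lysates run on SDS-PAGE and Western blotted; bands measured by densitometry as % of drug-free culture. Two cultures per dose, three experiments (n = 5–6).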

Streptococcus pneumoniae [8] = test: Antimicrobial activity against Streptococcus pneumoniae NMUP45; format: functional; method in brief: as §2

**Q.** For `CC[C@H]1OC(=O)[C@H](C)[C@@H](O[C@H]2C[C@@](C)(OC)[C@@H](O)[C@H](C)O2)[C@H](C)[C@@H](O[C@@H]2O[C@H](C)C[C@H](N(C)C)[C@H]2O)[C@](C)(O)C[C@@H](C)CN(C)[C@H](C)[C@@H](O)[C@]1(C)O` [AZITHROMYCIN], which MST (Streptococcus pneumoniae [1]) is on record?
**A.** Its MST is 7.33 days.

**Q.** What about the MST (Streptococcus pneumoniae [2]) of the same compound?
**A.** The MST was 5.84 days.

**Q.** And the Activity (Streptococcus pneumoniae [3])?
**A.** The Activity was “Active”.

**Q.** And the MIC (Streptococcus pneumoniae [4])?
**A.** The MIC was ≥ 256 µg/mL.

**Q.** And the MIC (Streptococcus pneumoniae [5])?
**A.** The MIC was 0.125 µg/mL (≈ 0.167 µM).

**Q.** What about the Activity (Streptococcus pneumoniae [6]) of the same compound?
**A.** Its Activity is “Active”.

**Q.** And the Activity (Streptococcus pneumoniae [7])?
**A.** The Activity was “Active”.

**Q.** `CC[C@H]1OC(=O)[C@H](C)[C@@H](O[C@H]2C[C@@](C)(OC)[C@@H](O)[C@H](C)O2)[C@H](C)[C@@H](O[C@@H]2O[C@H](C)C[C@H](N(C)C)[C@H]2O)[C@](C)(OC)C[C@@H](C)C(=O)[C@H](C)[C@@H](O)[C@]1(C)O` [CLARITHROMYCIN] was tested. Which MST (Streptococcus pneumoniae [1]) did it give?
**A.** The MST was 8.45 days.

**Q.** And the MST (Streptococcus pneumoniae [2])?
**A.** The MST was 6.82 days.

**Q.** And the Activity (Streptococcus pneumoniae [3])?
**A.** The Activity was “Active”.

**Q.** And the MIC (Streptococcus pneumoniae [4])?
**A.** The MIC was ≥ 256 µg/mL.

**Q.** And the MIC (Streptococcus pneumoniae [8])?
**A.** Its MIC is 2 µg/mL (≈ 2.67 µM).

**Q.** What about the MIC (Streptococcus pneumoniae [5]) of the same compound?
**A.** The MIC was 0.03 µg/mL (≈ 0.0401 µM).

**Q.** And the Activity (Streptococcus pneumoniae [6])?
**A.** The Activity was “Active”.

**Q.** And the Activity (Streptococcus pneumoniae [7])?
**A.** Its Activity is “Active”.
